# ChEMBL document CHEMBL5058577, “EUbOPEN Chemogenomics Library 2 (Multiplex)” (2022)
# Tested on: HEK-293T
# Experiment: Multiplex assay against HEK293T
# Type: toxicity, cell-based
# Settings: human
# Outline: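 Per cents of healthy-nucleus cells form the tubulin, mitochondrial-mass and membrane-permeability phenotype values. Live cells were stained at seeding with Hoechst33342, BioTracker Green Microtubule Cytoskeleton Dye, MitoTracker Red and Annexin V Alexa Fluor 680. After compound addition they were imaged on a CQ1 microscope at 37°C and 5% CO2, and CellPathfinder machine-learning gating split them into Hoechst high-intensity objects or normal cells, normal cells into healthy, pyknosed or fragmented nuclei, and pyknosed cells into mitotic or apoptotic.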
# [1] = 12 h, 1 µM, compound concentration 1 uM, replicate 1
# [2] = 12 h, 1 µM, compound concentration 1 uM, replicate 2
# [3] = 12 h, 10 µM, compound concentration 10 uM, replicate 1
# [4] = 12 h, 10 µM, compound concentration 10 uM, replicate 2
# [5] = 24 h, 1 µM, compound concentration 1 uM, replicate 1
# [6] = 24 h, 1 µM, compound concentration 1 uM, replicate 2
# [7] = 24 h, 10 µM, compound concentration 10 uM, replicate 1
# [8] = 24 h, 10 µM, compound concentration 10 uM, replicate 2
# [9] = 48 h, 1 µM, compound concentration 1 uM, replicate 1
# [10] = 48 h, 1 µM, compound concentration 1 uM, replicate 2
# [11] = 48 h, 10 µM, compound concentration 10 uM, replicate 1
# [12] = 48 h, 10 µM, compound concentration 10 uM, replicate 2
smiles,measurement,setting,value
N[C@@]1(C(=O)O)CO[C@H]2[C@H](C(=O)O)[C@H]21 [LY-379268],Population Apoptotic (%),[1],40%
same,Population Fragmented Nuclei (%),[1],6%
same,Population Healthy Nuclei (%),[1],81%
same,Population Hoechst High Intensity Objects (%),[1],5%
same,Population Membrane Permeable-Phenotype (%),[1],0%
same,Population Mitochondria Different-Phenotype (%),[1],38%
same,Population Mitotic Cells (%),[1],60%
same,Population Normal (%),[1],94%
same,Population Pyknosed Nuclei (%),[1],12%
same,Population Tubulin-Different-Phenotype (%),[1],26%
same,Total Cell Count,[1],396
same,Population Apoptotic (%),[2],42%
same,Population Healthy Nuclei (%),[2],80%
same,Population Hoechst High Intensity Objects (%),[2],10%
same,Population Membrane Permeable-Phenotype (%),[2],1%
same,Population Mitochondria Different-Phenotype (%),[2],57%
same,Population Mitotic Cells (%),[2],57%
same,Population Normal (%),[2],89%
same,Population Tubulin-Different-Phenotype (%),[2],18%
same,Total Cell Count,[2],411
same,Population Apoptotic (%),[3],27%
same,Population Fragmented Nuclei (%),[3],10%
same,Population Healthy Nuclei (%),[3],78%
same,Population Hoechst High Intensity Objects (%),[3],8%
same,Population Membrane Permeable-Phenotype (%),[3],0%
same,Population Mitochondria Different-Phenotype (%),[3],33%
same,Population Mitotic Cells (%),[3],72%
same,Population Normal (%),[3],91%
same,Population Pyknosed Nuclei (%),[3],10%
same,Population Tubulin-Different-Phenotype (%),[3],31%
same,Total Cell Count,[3],437
same,Population Apoptotic (%),[4],52%
same,Population Fragmented Nuclei (%),[4],8%
same,Population Healthy Nuclei (%),[4],79%
same,Population Hoechst High Intensity Objects (%),[4],7%
same,Population Mitochondria Different-Phenotype (%),[4],51%
same,Population Mitotic Cells (%),[4],47%
same,Population Normal (%),[4],92%
same,Population Pyknosed Nuclei (%),[4],12%
same,Population Tubulin-Different-Phenotype (%),[4],18%
same,Total Cell Count,[4],380
same,Population Apoptotic (%),[5],30%
same,Population Fragmented Nuclei (%),[5],8%
same,Population Healthy Nuclei (%),[5],79%
same,Population Hoechst High Intensity Objects (%),[5],2%
same,Population Membrane Permeable-Phenotype (%),[5],0%
same,Population Mitochondria Different-Phenotype (%),[5],21%
same,Population Mitotic Cells (%),[5],70%
same,Population Normal (%),[5],97%
same,Population Pyknosed Nuclei (%),[5],11%
same,Population Tubulin-Different-Phenotype (%),[5],20%
same,Total Cell Count,[5],517
same,Population Apoptotic (%),[6],29%
same,Population Fragmented Nuclei (%),[6],7%
same,Population Healthy Nuclei (%),[6],83%
same,Population Hoechst High Intensity Objects (%),[6],7%
same,Population Mitochondria Different-Phenotype (%),[6],31%
same,Population Normal (%),[6],92%
same,Population Pyknosed Nuclei (%),[6],9%
same,Population Tubulin-Different-Phenotype (%),[6],13%
same,Total Cell Count,[6],481
same,Population Apoptotic (%),[7],36%
same,Population Fragmented Nuclei (%),[7],10%
same,Population Healthy Nuclei (%),[7],79%
same,Population Hoechst High Intensity Objects (%),[7],6%
same,Population Membrane Permeable-Phenotype (%),[7],0%
same,Population Mitochondria Different-Phenotype (%),[7],24%
same,Population Mitotic Cells (%),[7],63%
same,Population Normal (%),[7],93%
same,Population Pyknosed Nuclei (%),[7],9%
same,Population Tubulin-Different-Phenotype (%),[7],15%
same,Total Cell Count,[7],551
same,Population Apoptotic (%),[8],43%
same,Population Fragmented Nuclei (%),[8],8%
same,Population Healthy Nuclei (%),[8],82%
same,Population Hoechst High Intensity Objects (%),[8],8%
same,Population Mitochondria Different-Phenotype (%),[8],39%
same,Population Mitotic Cells (%),[8],56%
same,Population Normal (%),[8],91%
same,Total Cell Count,[8],470
same,Population Apoptotic (%),[9],26%
same,Population Fragmented Nuclei (%),[9],13%
same,Population Healthy Nuclei (%),[9],79%
same,Population Hoechst High Intensity Objects (%),[9],3%
same,Population Membrane Permeable-Phenotype (%),[9],1%
same,Population Mitochondria Different-Phenotype (%),[9],15%
same,Population Mitotic Cells (%),[9],73%
same,Population Normal (%),[9],97%
same,Population Pyknosed Nuclei (%),[9],6%
same,Population Tubulin-Different-Phenotype (%),[9],9%
same,Total Cell Count,[9],866
same,Population Apoptotic (%),[10],33%
same,Population Fragmented Nuclei (%),[10],10%
same,Population Healthy Nuclei (%),[10],81%
same,Population Hoechst High Intensity Objects (%),[10],7%
same,Population Membrane Permeable-Phenotype (%),[10],0%
same,Population Mitochondria Different-Phenotype (%),[10],22%
same,Population Mitotic Cells (%),[10],66%
same,Population Normal (%),[10],92%
same,Population Pyknosed Nuclei (%),[10],7%
same,Population Tubulin-Different-Phenotype (%),[10],14%
same,Total Cell Count,[10],611
same,Population Apoptotic (%),[11],24%
same,Population Fragmented Nuclei (%),[11],16%
same,Population Healthy Nuclei (%),[11],75%
same,Population Hoechst High Intensity Objects (%),[11],4%
same,Population Membrane Permeable-Phenotype (%),[11],1%
same,Population Mitochondria Different-Phenotype (%),[11],18%
same,Population Mitotic Cells (%),[11],75%
same,Population Normal (%),[11],95%
same,Population Pyknosed Nuclei (%),[11],7%
same,Population Tubulin-Different-Phenotype (%),[11],10%
same,Total Cell Count,[11],781
same,Population Apoptotic (%),[12],25%
same,Population Fragmented Nuclei (%),[12],11%
same,Population Healthy Nuclei (%),[12],80%
same,Population Membrane Permeable-Phenotype (%),[12],0%
same,Population Mitochondria Different-Phenotype (%),[12],19%
same,Population Tubulin-Different-Phenotype (%),[12],9%
same,Total Cell Count,[12],689
CN1CCN2c3ncccc3Cc3ccccc3C2C1 (centres undefined) [MIRTAZAPINE],Population Apoptotic (%),[1],58%
same,Population Fragmented Nuclei (%),[1],4%
same,Population Healthy Nuclei (%),[1],88%
same,Population Hoechst High Intensity Objects (%),[1],5%
same,Population Membrane Permeable-Phenotype (%),[1],0%
same,Population Mitochondria Different-Phenotype (%),[1],41%
same,Population Mitotic Cells (%),[1],41%
same,Population Normal (%),[1],94%
same,Population Pyknosed Nuclei (%),[1],7%
same,Population Tubulin-Different-Phenotype (%),[1],22%
same,Total Cell Count,[1],402
same,Population Apoptotic (%),[2],51%
same,Population Fragmented Nuclei (%),[2],3%
same,Population Healthy Nuclei (%),[2],79%
same,Population Hoechst High Intensity Objects (%),[2],7%
same,Population Mitochondria Different-Phenotype (%),[2],68%
same,Population Mitotic Cells (%),[2],48%
same,Population Normal (%),[2],92%
same,Population Pyknosed Nuclei (%),[2],17%
same,Population Tubulin-Different-Phenotype (%),[2],21%
same,Total Cell Count,[2],329
same,Population Apoptotic (%),[3],45%
same,Population Fragmented Nuclei (%),[3],9%
same,Population Healthy Nuclei (%),[3],75%
same,Population Hoechst High Intensity Objects (%),[3],6%
same,Population Membrane Permeable-Phenotype (%),[3],0%
same,Population Mitochondria Different-Phenotype (%),[3],49%
same,Population Mitotic Cells (%),[3],54%
same,Population Normal (%),[3],93%
same,Population Pyknosed Nuclei (%),[3],15%
same,Population Tubulin-Different-Phenotype (%),[3],43%
same,Total Cell Count,[3],228
same,Population Apoptotic (%),[4],47%
same,Population Fragmented Nuclei (%),[4],5%
same,Population Healthy Nuclei (%),[4],79%
same,Population Membrane Permeable-Phenotype (%),[4],1%
same,Population Mitochondria Different-Phenotype (%),[4],64%
same,Population Mitotic Cells (%),[4],52%
same,Population Tubulin-Different-Phenotype (%),[4],36%
same,Total Cell Count,[4],240
same,Population Apoptotic (%),[5],33%
same,Population Fragmented Nuclei (%),[5],9%
same,Population Healthy Nuclei (%),[5],80%
same,Population Hoechst High Intensity Objects (%),[5],3%
same,Population Membrane Permeable-Phenotype (%),[5],0%
same,Population Mitochondria Different-Phenotype (%),[5],35%
same,Population Mitotic Cells (%),[5],66%
same,Population Normal (%),[5],97%
same,Population Pyknosed Nuclei (%),[5],10%
same,Population Tubulin-Different-Phenotype (%),[5],18%
same,Total Cell Count,[5],601
same,Population Apoptotic (%),[6],42%
same,Population Fragmented Nuclei (%),[6],6%
same,Population Healthy Nuclei (%),[6],79%
same,Population Hoechst High Intensity Objects (%),[6],6%
same,Population Mitochondria Different-Phenotype (%),[6],47%
same,Population Mitotic Cells (%),[6],57%
same,Population Normal (%),[6],93%
same,Population Pyknosed Nuclei (%),[6],14%
same,Population Tubulin-Different-Phenotype (%),[6],17%
same,Total Cell Count,[6],373
same,Population Apoptotic (%),[7],44%
same,Population Fragmented Nuclei (%),[7],9%
same,Population Healthy Nuclei (%),[7],78%
same,Population Hoechst High Intensity Objects (%),[7],3%
same,Population Membrane Permeable-Phenotype (%),[7],0%
same,Population Mitochondria Different-Phenotype (%),[7],40%
same,Population Mitotic Cells (%),[7],55%
same,Population Normal (%),[7],96%
same,Population Pyknosed Nuclei (%),[7],12%
same,Population Tubulin-Different-Phenotype (%),[7],28%
same,Total Cell Count,[7],274
same,Population Apoptotic (%),[8],32%
same,Population Fragmented Nuclei (%),[8],5%
same,Population Healthy Nuclei (%),[8],80%
same,Population Hoechst High Intensity Objects (%),[8],5%
same,Population Mitochondria Different-Phenotype (%),[8],44%
same,Population Mitotic Cells (%),[8],67%
same,Population Normal (%),[8],94%
same,Population Pyknosed Nuclei (%),[8],13%
same,Population Tubulin-Different-Phenotype (%),[8],18%
same,Total Cell Count,[8],314
same,Population Apoptotic (%),[9],23%
same,Population Fragmented Nuclei (%),[9],11%
same,Population Healthy Nuclei (%),[9],82%
same,Population Hoechst High Intensity Objects (%),[9],2%
same,Population Membrane Permeable-Phenotype (%),[9],1%
same,Population Mitochondria Different-Phenotype (%),[9],19%
same,Population Mitotic Cells (%),[9],76%
same,Population Normal (%),[9],97%
same,Population Pyknosed Nuclei (%),[9],6%
same,Population Tubulin-Different-Phenotype (%),[9],13%
same,Total Cell Count,[9],885
same,Population Apoptotic (%),[10],44%
same,Population Fragmented Nuclei (%),[10],13%
same,Population Healthy Nuclei (%),[10],80%
same,Population Hoechst High Intensity Objects (%),[10],3%
same,Population Membrane Permeable-Phenotype (%),[10],0%
same,Population Mitochondria Different-Phenotype (%),[10],21%
same,Population Mitotic Cells (%),[10],55%
same,Population Normal (%),[10],96%
same,Population Tubulin-Different-Phenotype (%),[10],9%
same,Total Cell Count,[10],562
same,Population Apoptotic (%),[11],31%
same,Population Fragmented Nuclei (%),[11],14%
same,Population Healthy Nuclei (%),[11],74%
same,Population Hoechst High Intensity Objects (%),[11],2%
same,Population Membrane Permeable-Phenotype (%),[11],0%
same,Population Mitochondria Different-Phenotype (%),[11],36%
same,Population Mitotic Cells (%),[11],68%
same,Population Normal (%),[11],97%
same,Population Pyknosed Nuclei (%),[11],10%
same,Population Tubulin-Different-Phenotype (%),[11],20%
same,Total Cell Count,[11],390
same,Population Apoptotic (%),[12],30%
same,Population Fragmented Nuclei (%),[12],11%
same,Population Healthy Nuclei (%),[12],81%
same,Population Hoechst High Intensity Objects (%),[12],3%
same,Population Mitochondria Different-Phenotype (%),[12],30%
same,Population Mitotic Cells (%),[12],69%
same,Population Normal (%),[12],96%
same,Population Pyknosed Nuclei (%),[12],7%
same,Population Tubulin-Different-Phenotype (%),[12],12%
same,Total Cell Count,[12],521
